Test results published in publication PMC9050161 (RSC Advances, 2020).

Columns and labels:
p110β = conditions: cited from earlier work
BCRP = BCRP (Homo sapiens, UniProt Q9UNQ0); experiment: M2 excretion in HeLa1A9 cells after shRNA knock-down of BCRP; type: cell-based
Outline: (§1)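 shRNA plasmid against BCRP, MRP1, MRP3 or MRP4 transfected into UGT1A9-expressing HeLa cells, then exposed to 5 μM test compound in HBSS. Medium sampled at 30–120 min with replacement; cells collected at 120 min. UHPLC gave extracellular and intracellular glucuronide, excretion rate, efflux clearance (excretion rate/intracellular concentration) and fraction metabolized (fmet), each compared with control. Triplicate.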

CYP1A2 = target: T1, CYP1A2 (Homo sapiens, UniProt P05177); experiment: Inhibition of CYP1A2; type: biochemical
T1 sequence (P05177 1-516): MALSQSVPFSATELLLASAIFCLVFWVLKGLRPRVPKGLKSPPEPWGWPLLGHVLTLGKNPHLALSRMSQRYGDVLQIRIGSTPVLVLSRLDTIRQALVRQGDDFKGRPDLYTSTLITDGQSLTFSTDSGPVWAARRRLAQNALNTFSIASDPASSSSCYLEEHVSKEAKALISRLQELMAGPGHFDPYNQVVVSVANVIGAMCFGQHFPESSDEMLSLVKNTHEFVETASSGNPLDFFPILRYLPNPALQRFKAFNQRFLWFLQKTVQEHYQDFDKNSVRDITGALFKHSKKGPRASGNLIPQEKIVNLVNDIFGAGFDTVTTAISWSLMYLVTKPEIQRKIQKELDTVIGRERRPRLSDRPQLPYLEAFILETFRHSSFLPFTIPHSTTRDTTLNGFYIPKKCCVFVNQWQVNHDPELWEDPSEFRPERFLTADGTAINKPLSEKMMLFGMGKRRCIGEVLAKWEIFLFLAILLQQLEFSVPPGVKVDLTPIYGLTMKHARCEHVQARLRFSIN
Outline: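 Recombinant human CYPs at 0.05 mg mL−1 protein, each with its probe substrate near Km: ethoxyresorufin 1 μM (CYP1A1), phenacetin 100 μM (CYP1A2), nifedipine 40 μM (CYP3A4, 3A5). Incubated at 37 °C without (control) or with test compound at 1, 10 and 100 μM. Supernatant analysed by UHPLC-TQD-MS; activity relative to control; triplicate.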

CYP2B6 = target: T2, CYP2B6 (Homo sapiens, UniProt P20813); experiment: Inhibition of CYP2B6; type: biochemical
T2 sequence (P20813 1-491): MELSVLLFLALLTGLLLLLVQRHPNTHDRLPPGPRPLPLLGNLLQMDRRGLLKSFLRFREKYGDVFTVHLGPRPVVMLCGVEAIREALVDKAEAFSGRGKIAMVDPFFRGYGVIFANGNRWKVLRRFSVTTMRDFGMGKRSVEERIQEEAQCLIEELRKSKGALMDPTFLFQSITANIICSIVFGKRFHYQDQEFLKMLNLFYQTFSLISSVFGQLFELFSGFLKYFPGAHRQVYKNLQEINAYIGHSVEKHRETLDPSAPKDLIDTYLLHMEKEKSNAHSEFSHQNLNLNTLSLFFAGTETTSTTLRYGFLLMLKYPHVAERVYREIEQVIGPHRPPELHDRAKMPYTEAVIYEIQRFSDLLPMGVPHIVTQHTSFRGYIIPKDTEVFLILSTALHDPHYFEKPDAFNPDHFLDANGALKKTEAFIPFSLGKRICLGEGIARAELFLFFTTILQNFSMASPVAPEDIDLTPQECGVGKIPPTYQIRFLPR
Outline: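 Recombinant human CYPs at 0.1 mg mL−1 protein, each with its probe substrate near Km: coumarin 100 μM (2A6), bupropion 100 μM (2B6), paclitaxel 60 μM (2C8), tolbutamide 200 μM (2C9), mephenytoin 100 μM (2C19), chlorzoxazone 200 μM (2E1). Incubated at 37 °C with or without test compound at 1, 10 or 100 μM. UHPLC-TQD-MS read-out; triplicate.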

MRP3 = MRP3 (Homo sapiens, UniProt O15438); experiment: M2 excretion in HeLa1A9 cells after shRNA knock-down of MRP3; type: cell-based; conditions: MRP3 silenced, p > 0.05
Chain of MRP3 (O15438 whole entry): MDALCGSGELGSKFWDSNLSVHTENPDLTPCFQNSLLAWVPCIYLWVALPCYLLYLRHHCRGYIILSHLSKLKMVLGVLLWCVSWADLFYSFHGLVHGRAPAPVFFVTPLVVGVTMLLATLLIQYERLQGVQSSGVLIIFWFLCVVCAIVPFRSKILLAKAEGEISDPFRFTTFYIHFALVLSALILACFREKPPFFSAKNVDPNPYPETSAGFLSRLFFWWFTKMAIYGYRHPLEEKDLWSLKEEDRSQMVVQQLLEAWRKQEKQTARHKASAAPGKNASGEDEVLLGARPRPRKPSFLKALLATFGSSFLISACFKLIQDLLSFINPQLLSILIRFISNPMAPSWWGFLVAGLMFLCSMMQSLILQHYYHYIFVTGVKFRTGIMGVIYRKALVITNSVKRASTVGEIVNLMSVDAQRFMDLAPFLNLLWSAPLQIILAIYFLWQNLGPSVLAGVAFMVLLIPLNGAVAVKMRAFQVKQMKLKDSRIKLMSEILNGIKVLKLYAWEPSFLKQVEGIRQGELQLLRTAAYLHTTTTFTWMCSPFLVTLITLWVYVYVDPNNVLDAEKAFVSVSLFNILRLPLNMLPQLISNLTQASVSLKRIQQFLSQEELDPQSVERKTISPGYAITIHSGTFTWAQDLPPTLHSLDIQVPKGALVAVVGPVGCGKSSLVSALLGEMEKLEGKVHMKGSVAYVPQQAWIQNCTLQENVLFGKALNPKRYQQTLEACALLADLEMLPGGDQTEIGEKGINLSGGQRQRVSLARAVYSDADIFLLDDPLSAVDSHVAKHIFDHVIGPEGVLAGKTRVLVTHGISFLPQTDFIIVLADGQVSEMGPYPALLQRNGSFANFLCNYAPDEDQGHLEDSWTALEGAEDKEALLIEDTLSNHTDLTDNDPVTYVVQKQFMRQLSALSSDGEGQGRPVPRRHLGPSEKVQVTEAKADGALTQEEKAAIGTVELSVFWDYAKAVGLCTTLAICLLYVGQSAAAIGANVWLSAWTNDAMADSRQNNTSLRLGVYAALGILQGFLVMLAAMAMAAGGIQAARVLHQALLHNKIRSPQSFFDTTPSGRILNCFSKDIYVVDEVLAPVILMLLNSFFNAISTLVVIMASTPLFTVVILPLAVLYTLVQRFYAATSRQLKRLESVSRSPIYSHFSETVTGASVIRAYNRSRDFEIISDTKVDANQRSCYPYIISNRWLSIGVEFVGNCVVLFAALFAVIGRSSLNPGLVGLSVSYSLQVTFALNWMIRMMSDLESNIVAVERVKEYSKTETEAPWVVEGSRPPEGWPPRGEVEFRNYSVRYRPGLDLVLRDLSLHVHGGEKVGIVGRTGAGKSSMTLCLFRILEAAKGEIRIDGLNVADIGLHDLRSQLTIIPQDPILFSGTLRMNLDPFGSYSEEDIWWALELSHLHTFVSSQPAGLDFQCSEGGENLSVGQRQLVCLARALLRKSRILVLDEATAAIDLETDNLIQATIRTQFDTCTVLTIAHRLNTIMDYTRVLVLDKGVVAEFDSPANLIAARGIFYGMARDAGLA
Outline: as §1

UGT1A6 = UGT1A6 (Homo sapiens, UniProt P19224); experiment: Inhibition of UGT1A6; type: biochemical
Chain of UGT1A6 (P19224 27-532): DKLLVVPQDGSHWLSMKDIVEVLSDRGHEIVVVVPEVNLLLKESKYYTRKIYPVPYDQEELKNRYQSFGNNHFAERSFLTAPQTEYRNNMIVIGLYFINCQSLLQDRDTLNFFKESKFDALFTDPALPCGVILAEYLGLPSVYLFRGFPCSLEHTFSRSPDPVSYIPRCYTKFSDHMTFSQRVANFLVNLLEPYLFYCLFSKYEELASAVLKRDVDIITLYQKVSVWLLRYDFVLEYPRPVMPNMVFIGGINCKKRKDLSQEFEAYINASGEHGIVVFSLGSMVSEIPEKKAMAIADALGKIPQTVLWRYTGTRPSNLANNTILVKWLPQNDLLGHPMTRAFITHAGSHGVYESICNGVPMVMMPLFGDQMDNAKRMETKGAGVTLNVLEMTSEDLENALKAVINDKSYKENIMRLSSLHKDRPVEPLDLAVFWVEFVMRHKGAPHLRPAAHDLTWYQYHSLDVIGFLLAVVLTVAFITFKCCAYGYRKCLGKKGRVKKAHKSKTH
Outline: (§2)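 Recombinant human UGTs screened with probe substrates: β-estradiol for UGT1A1, propofol for 1A9, and 4-methylumbelliferone for 1A3, 1A6, 1A7, 1A8, 1A10, 2B4, 2B7, 2B10, 2B15 and 2B17. Incubated at 37 °C without (control) or with test compound at 1, 10 or 100 μM. Glucuronide formation measured relative to control; triplicate.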

UGT2B15 = UGT2B15 (Homo sapiens, UniProt P54855); experiment: Inhibition of UGT2B15; type: biochemical; conditions: PI-103 1, 10 and 100 μM
Chain of UGT2B15 (P54855 24-530): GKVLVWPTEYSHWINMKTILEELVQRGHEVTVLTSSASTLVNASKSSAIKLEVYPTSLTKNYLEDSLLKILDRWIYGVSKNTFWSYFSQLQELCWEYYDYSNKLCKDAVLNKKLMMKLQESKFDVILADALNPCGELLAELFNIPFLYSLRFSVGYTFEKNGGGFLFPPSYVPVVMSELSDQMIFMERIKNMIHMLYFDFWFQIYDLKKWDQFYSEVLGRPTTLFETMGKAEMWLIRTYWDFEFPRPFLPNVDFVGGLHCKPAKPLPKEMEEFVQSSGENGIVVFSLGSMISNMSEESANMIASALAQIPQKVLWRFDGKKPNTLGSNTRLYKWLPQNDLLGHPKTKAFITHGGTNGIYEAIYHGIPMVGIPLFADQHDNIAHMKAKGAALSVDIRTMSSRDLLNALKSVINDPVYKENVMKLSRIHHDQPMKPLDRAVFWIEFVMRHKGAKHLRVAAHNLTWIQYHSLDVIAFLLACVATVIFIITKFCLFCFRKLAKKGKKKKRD
Outline: as §2

UGT1A9 = UGT1A9 (Homo sapiens, UniProt O60656); experiment: Inhibition of UGT1A9; type: biochemical
Chain of UGT1A9 (O60656 26-530): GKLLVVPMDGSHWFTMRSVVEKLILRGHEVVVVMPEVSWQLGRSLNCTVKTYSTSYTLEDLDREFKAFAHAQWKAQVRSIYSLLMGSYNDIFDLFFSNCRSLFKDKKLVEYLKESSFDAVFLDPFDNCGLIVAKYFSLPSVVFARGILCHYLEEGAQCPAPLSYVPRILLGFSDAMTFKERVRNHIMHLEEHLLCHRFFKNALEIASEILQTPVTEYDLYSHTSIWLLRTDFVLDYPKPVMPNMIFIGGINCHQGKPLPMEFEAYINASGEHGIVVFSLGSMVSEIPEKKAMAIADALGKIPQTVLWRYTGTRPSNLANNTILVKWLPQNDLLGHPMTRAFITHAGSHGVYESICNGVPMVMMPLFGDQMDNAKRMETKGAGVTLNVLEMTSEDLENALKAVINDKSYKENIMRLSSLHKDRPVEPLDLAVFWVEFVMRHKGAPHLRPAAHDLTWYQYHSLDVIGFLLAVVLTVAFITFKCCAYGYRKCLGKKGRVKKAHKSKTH
Outline: as §2

[1] = tested on: normal hematopoietic progenitors; conditions: cited from earlier work
UGT1A3 = target: T3, UGT1A3 (Homo sapiens, UniProt P35503); experiment: Inhibition of UGT1A3; type: biochemical
T3 sequence (P35503 29-534): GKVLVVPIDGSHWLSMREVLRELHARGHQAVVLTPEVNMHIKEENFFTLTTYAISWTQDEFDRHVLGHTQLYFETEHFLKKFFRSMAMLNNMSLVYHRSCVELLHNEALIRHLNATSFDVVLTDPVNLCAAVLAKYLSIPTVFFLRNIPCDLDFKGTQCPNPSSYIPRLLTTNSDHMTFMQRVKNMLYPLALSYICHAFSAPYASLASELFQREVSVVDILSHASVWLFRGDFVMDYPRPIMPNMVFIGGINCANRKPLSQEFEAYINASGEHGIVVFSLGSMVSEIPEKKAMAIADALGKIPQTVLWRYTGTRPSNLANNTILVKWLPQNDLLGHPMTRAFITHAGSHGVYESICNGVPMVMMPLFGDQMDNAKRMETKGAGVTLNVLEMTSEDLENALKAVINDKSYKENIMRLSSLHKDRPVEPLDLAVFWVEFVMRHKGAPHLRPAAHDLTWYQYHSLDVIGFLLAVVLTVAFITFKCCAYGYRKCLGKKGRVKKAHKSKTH
Outline: as §2

Chain of BCRP (Q9UNQ0 whole entry): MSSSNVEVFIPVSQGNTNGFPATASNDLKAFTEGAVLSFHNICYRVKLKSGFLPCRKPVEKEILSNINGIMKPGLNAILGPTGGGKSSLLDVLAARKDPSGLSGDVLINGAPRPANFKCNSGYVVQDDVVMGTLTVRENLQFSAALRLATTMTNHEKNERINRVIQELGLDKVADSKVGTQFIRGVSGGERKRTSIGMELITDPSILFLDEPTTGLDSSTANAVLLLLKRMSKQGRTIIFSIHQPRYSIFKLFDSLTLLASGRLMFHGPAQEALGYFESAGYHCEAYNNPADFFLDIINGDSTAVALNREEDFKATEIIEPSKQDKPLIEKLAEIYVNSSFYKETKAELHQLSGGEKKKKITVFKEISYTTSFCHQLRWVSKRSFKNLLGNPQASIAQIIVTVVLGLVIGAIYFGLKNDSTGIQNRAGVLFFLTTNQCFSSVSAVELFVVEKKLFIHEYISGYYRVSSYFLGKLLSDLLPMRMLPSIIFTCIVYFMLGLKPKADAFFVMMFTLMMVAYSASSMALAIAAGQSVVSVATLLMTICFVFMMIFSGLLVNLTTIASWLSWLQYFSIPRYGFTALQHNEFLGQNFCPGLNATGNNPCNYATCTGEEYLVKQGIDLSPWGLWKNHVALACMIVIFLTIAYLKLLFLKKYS

For `Oc1cccc(-c2nc(N3CCOCC3)c3oc4ncccc4c3n2)c1` [PI-103], the IC50 (p110β) is listed as 88 nM, the “reduction in fraction of metabolized (fmet) PI-103” value (BCRP) is listed as 27.6% and the IC50 (CYP1A2) is listed as 370 ± 40 nM. For the same compound, the Ki (CYP1A2) was 380 ± 30 nM, the residual activity (CYP1A2; CYP1A2, 100 μM PI-103) was 8.63 % of the negative control and the Type of inhibition (CYP1A2; CYP1A2, phenacetin) was “Noncompetitive”. The IC50 (CYP2B6) was 2250 ± 280 nM, the Ki (CYP2B6) was 640 ± 220 nM and the residual activity (CYP2B6; CYP2B6, 100 μM PI-103) was 29.70 % of the negative control. The Type of inhibition (CYP2B6; CYP2B6, bupropion) was “Mixed-type”, the α (CYP2B6; CYP2B6, bupropion, mixed-type model (selected)) was 5.09 ± 4.48 and the “alteration in fmet value of PI-103” value (MRP3) was 9.2%. The IC50 (UGT1A6) was 168000 ± 15300 nM, the inhibitory effect (UGT2B15) was “negligible” and the IC50 (UGT1A9) was 16600 ± 1290 nM. The “impact on normal hematopoietic progenitors” value [1] was “little impact”, the IC50 (UGT1A3) was 6890 ± 730 nM and the Ki (UGT1A3) was 2580 ± 840 nM. For the same compound, the Type of inhibition (UGT1A3; UGT1A3, 4-MU) was “Mixed-type” and the α (UGT1A3; UGT1A3, 4-MU, mixed-type model (selected)) was 2.97 ± 1.61.
